{
  "source": "paper PMC10357458",
  "about": "(ACS Omega, 2023)",
  "system": "CAIX-positive SK-RC-52 cells",
  "test": "Cellular binding, flow cytometry and confocal microscopy on CAIX-positive cells",
  "format": "cell-based, human",
  "details": "fluorescent derivatives, 100 nM, 30 min",
  "summary_of_the_method": "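SK-RC-52 human renal carcinoma cells were grown in RPMI with 10% FCS and 1% antibiotic-antimycotic at 37 °C, 5% CO₂, and split 1:6 with 0.05% trypsin-EDTA. For confocal imaging, cells were seeded at 10^4 per chamber well in RPMI with 10% FBS and 10 mM HEPES, then grown overnight. Fluorescein-labelled test compounds were imaged with DAPI-stained nuclei. Acetazolamide-fluorescein was the positive control and untargeted fluorescein the negative control.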",
  "data": [
    {"smiles": "CC(=O)Nc1nnc(S(N)(=O)=O)s1", "note": "[AAZ, acetazolamide]", "values": [
      {"measurement": "binding to CAIX on the surface of SK-RC-52 cells", "value": "accumulated on the surface"}
    ]}
  ]
}
